Assay results from ChEMBL document CHEMBL1649064, “Antimalarial activity of novel 5-aryl-8-aminoquinoline derivatives” (J Med Chem, 2011).
Values after ≈ are worked out from the molar mass of the structure shown. Active and inactive are the calls of the source. The calls are words filed in the database; no cut-off is given here.

Experiments:
[1] = Half life in human microsomes by LC-MS/MS analysis; type: ADME, Microsome
Method in brief: (§1)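 Microsomal stability run on a robotic sample processor in 96-well format, following an internal SOP. Parent compound quantified by LC-MS/MS with fast LC gradient or isocratic methods.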

[2] = test system: RAW264.7; test: Cytotoxicity against mouse RAW264.7 cells after 24 hrs by MTT assay; type: cell-based; conditions: RAW264.7, 24 h
Method in brief: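 Macrophage line from ATCC, seeded at 2.5 × 10⁴ cells/well and left ~12 h. Drug stocks in DMSO, serially diluted to 0.29-48 μg/mL/well. Exposure 24 h, then drug removed and fresh medium added for a further 24 h recovery. Viability read by MTT. Controls were no-cell background, untreated cells and 0.6% DMSO. Duplicate runs, IC50 from sigmoidal variable-slope fit.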

[3] = test system: Plasmodium falciparum; test: Antimalarial activity against mefloquine-resistant Plasmodium falciparum CDC Sierra Leone 1 D6 after 48 hrs by [3H]hypoxanthine uptake assay; type: functional, organism-based
Method in brief: (§2)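 Compounds dissolved in DMSO, diluted 400-fold in RPMI 1640 with 25 mM Hepes, 32 mM NaHCO₃ and 10% Albumax I, then 2-fold serial dilutions over 11 concentrations. Parasites exposed 48 h at 37 °C under 5% O₂/5% CO₂/90% N₂, then [³H]-hypoxanthine added for a further 18 h. DNA harvested onto glass filters and counted. IC50 from a nonlinear regression logistic dose-response model.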

[4] = Therapeutic index, ratio of IC50 for mouse RAW264.7 cells to IC50 for mefloquine-resistant Plasmodium falciparum CDC Sierra Leone 1 D6; type: cell-based; conditions: read-out: TI
Method in brief: (§3)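 RAW 264.7 macrophages seeded at 2.5 × 10⁴ cells/well and pre-incubated about 12 h. Exposed 24 h to 0.29-48 μg/mL of DMSO-dissolved drug, then drug removed, fresh medium added and 24 h recovery. Viability by MTT, with background, untreated and 0.6% DMSO controls. Duplicate runs, IC50 by sigmoidal variable-slope fit. Index is the macrophage IC50 over the P. falciparum IC50.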

[5] = Therapeutic index, ratio of IC50 for mouse RAW264.7 cells to IC50 for mefloquine-susceptible Plasmodium falciparum CDC Indochina 3 W2; type: cell-based; conditions: read-out: TI; method in brief: as §3
[6] = test system: Plasmodium falciparum; test: Antimalarial activity against mefloquine-susceptible Plasmodium falciparum CDC Indochina 3 W2 after 48 hrs by [3H]hypoxanthine uptake assay; type: functional, organism-based; method in brief: as §2
[7] = Half life in mouse microsomes by LC-MS/MS analysis; type: ADME, Microsome; method in brief: as §1
[8] = test system: Plasmodium berghei; test: Prophylactic antimalarial activity against Plasmodium berghei infected Exoerythrocytic mouse model; type: functional
Method in brief: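 Mice infected with P. berghei sporozoites by intravenous inoculation. Compounds given orally once daily for 3 days at up to 320 mg/kg/day. Read-out was cure and delay of patency in groups of 4 mice.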

[9] = test system: Plasmodium berghei; test: Prophylactic antimalarial activity against Plasmodium berghei infected Exoerythrocytic mouse model at 320 mg/kg, po for 3 days; type: functional, organism-based; design: dose 320 mg/kg
Method in brief: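 Mice infected with P. berghei sporozoites by intravenous inoculation. Compound given orally daily for 3 days. Read-outs were cure and delay of patency.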

Compound | half-life [1] | IC50 [2] | IC50 [3] | selectivity ratio [4] | selectivity ratio [5] | IC50 [6] | half-life [7] | MAC [8] | MTD [8] | Activity [9]
COc1cc(NC(C)CCCN)c2nc(C(F)(F)F)cc(C)c2c1-c1cccc(C)c1.O=C(O)CCC(=O)O (stereo not drawn) | > 1 h | 1.8 µg/mL | 0.2 µg/mL | 9 | 2 | 0.9 µg/mL | > 1 h |  |  | 
COc1cc(C)c2c(Oc3cccc(C(F)(F)F)c3)c(OC)cc(NC(C)CCCN)c2n1 (stereo not drawn) [TAFENOQUINE] | > 1 h | 5.9 µg/mL (≈ 12.7 µM) | 2.7 µg/mL (≈ 5.83 µM) | 2.2 | 7.38 | 0.8 µg/mL (≈ 1.73 µM) | > 1 h | 7.5 mg/kg/day | 120 mg/kg/day | 
COc1cc(C)c2c(-c3ccccc3)c(OC)cc(NC(C)CCCN)c2n1.O=C(O)CCC(=O)O (stereo not drawn) | > 1 h | 1.9 µg/mL | 3.2 µg/mL | 0.59 | 1.46 | 1.3 µg/mL | > 1 h |  |  | 
COc1cc(NC(C)CCCNC(=O)OC(C)(C)C)c2nc(C(F)(F)F)cc(C)c2c1-c1cccc(C)c1 (stereo not drawn) | 0.217 h | > 48 µg/mL | 0.2 µg/mL (≈ 0.376 µM) | > 240 | > 59 | 0.9 µg/mL (≈ 1.69 µM) | 0.183 h | >960 mg/kg/day | >960 mg/kg/day | inactive
COc1cc(NC(C)CCCN)c2nc(C(F)(F)F)cc(C)c2c1-c1ccc(C(F)(F)F)cc1.O=C(O)CCC(=O)O (stereo not drawn) | > 1 h | 10.1 µg/mL | 1.7 µg/mL | 5.94 | 12.6 | 0.8 µg/mL | > 1 h |  |  | 
COc1cc(NC(C)CCCNC(=O)OC(C)(C)C)c2nc(C(F)(F)F)cc(C)c2c1-c1ccc(C(F)(F)F)cc1 (stereo not drawn) | 0.5 h | > 48 µg/mL | 1.3 µg/mL (≈ 2.22 µM) | > 36 | > 34 | 1.4 µg/mL (≈ 2.39 µM) | 0.267 h | >960 mg/kg/day | >960 mg/kg/day | inactive
COc1cc(NC(C)CCCNC(=O)OC(C)(C)C)c2nc(C(F)(F)F)cc(C)c2c1-c1cccc(C(F)(F)F)c1 (stereo not drawn) | 0.3 h | > 48 µg/mL | 1.1 µg/mL (≈ 1.88 µM) | > 39.7 | > 17 | 2.8 µg/mL (≈ 4.78 µM) | 0.3 h | >960 mg/kg/day | >960 mg/kg/day | inactive
COc1cc(NC(C)CCCN)c2nc(C(F)(F)F)cc(C)c2c1-c1cccc(C(F)(F)F)c1.O=C(O)CCC(=O)O (stereo not drawn) | > 1 h | 1.5 µg/mL | 1.4 µg/mL | 1.07 | 3 | 0.5 µg/mL | > 1 h |  |  | 
COc1cc(C)c2c(-c3ccc(Cl)c(Cl)c3)c(OC)cc(NC(C)CCCN)c2n1.O=C(O)CCC(=O)O (stereo not drawn) | > 1 h | 1.7 µg/mL | 2.9 µg/mL | 0.58 | 1.42 | 1.2 µg/mL | > 1 h | >480 mg/kg/day | 120 mg/kg/day | inactive
COc1cc(NC(C)CCCN)c2ncccc2c1 (stereo not drawn) [PRIMAQUINE] | > 1 h | 38.7 µg/mL (≈ 149 µM) | 2.1 µg/mL (≈ 8.1 µM) | 18.4 | 43 | 0.9 µg/mL (≈ 3.47 µM) | 0.35 h | 60 mg/kg/day | <120 mg/kg/day | 
COc1cccc(-c2c(OC)cc(NC(C)CCCN)c3nc(OC)cc(C)c23)c1.O=C(O)CCC(=O)O (stereo not drawn) | > 1 h | 3.1 µg/mL | 2.8 µg/mL | 1.11 | 3.87 | 0.8 µg/mL | > 1 h | >480 mg/kg/day | >480 mg/kg/day | inactive
COc1cccc(-c2c(OC)cc(NC(C)CCCN)c3nc(C(F)(F)F)cc(C)c23)c1.O=C(O)CCC(=O)O (stereo not drawn) | > 1 h | 1.5 µg/mL | 0.3 µg/mL | 5 | 2.5 | 0.6 µg/mL | > 1 h |  |  | 
COc1cc(C)c2c(-c3cccc(C(F)(F)F)c3)c(OC)cc(NC(C)CCCN)c2n1.O=C(O)CCC(=O)O (stereo not drawn) | > 1 h | 1.3 µg/mL | 2.7 µg/mL | 0.48 | 1 | 1.3 µg/mL | > 1 h | >480 mg/kg/day | >480 mg/kg/day | inactive
COc1cc(C)c2c(-c3cccc(C)c3)c(OC)cc(NC(C)CCCN)c2n1.O=C(O)CCC(=O)O (stereo not drawn) | > 1 h | 1.9 µg/mL | 1.3 µg/mL | 1.46 | 2.71 | 0.7 µg/mL | > 1 h | 960 mg/kg/day | 960 mg/kg/day | Active
COc1cc(C)c2c(-c3ccc(C(F)(F)F)cc3)c(OC)cc(NC(C)CCCN)c2n1.O=C(O)CCC(=O)O (stereo not drawn) | > 1 h | 1.2 µg/mL | 2.2 µg/mL | 0.54 | 0.92 | 1.3 µg/mL | > 1 h | >480 mg/kg/day | >480 mg/kg/day | inactive
COc1cc(NC(C)CCCN)c2nc(C(F)(F)F)cc(C)c2c1-c1ccccc1.O=C(O)CCC(=O)O (stereo not drawn) | > 1 h | 3.1 µg/mL | 2.8 µg/mL | 1.11 | 2.21 | 1.4 µg/mL | > 1 h | >960 mg/kg/day | 480 mg/kg/day | inactive
COc1cccc(-c2c(OC)cc(NC(C)CCCNC(=O)OC(C)(C)C)c3nc(C(F)(F)F)cc(C)c23)c1 (stereo not drawn) | 0.15 h | > 80.2 µg/mL | 0.3 µg/mL (≈ 0.548 µM) | > 267 | > 134 | 0.6 µg/mL (≈ 1.1 µM) | 0.133 h | >960 mg/kg/day | >960 mg/kg/day | inactive
